Laboratory results published in ChEMBL document CHEMBL4190389, “Synthesis and activity of di- or trisubstituted N-(phenoxyalkyl)- or N-{2-[2-(phenoxy)ethoxy]ethyl}piperazine derivatives on the central nervous system” (Bioorg Med Chem Lett, 2018).

Columns and labels:
[1] = target: T1, Adrenergic receptor alpha-1 (Rattus norvegicus, UniProt P15823+P23944+P43140); experiment: Displacement of [3H]-prazosin from Wistar rat cerebral cortex membranes alpha1 adrenoceptor by liquid scintillation counting method; set-up: species or system Membrane
T1 sequence (P15823 whole entry): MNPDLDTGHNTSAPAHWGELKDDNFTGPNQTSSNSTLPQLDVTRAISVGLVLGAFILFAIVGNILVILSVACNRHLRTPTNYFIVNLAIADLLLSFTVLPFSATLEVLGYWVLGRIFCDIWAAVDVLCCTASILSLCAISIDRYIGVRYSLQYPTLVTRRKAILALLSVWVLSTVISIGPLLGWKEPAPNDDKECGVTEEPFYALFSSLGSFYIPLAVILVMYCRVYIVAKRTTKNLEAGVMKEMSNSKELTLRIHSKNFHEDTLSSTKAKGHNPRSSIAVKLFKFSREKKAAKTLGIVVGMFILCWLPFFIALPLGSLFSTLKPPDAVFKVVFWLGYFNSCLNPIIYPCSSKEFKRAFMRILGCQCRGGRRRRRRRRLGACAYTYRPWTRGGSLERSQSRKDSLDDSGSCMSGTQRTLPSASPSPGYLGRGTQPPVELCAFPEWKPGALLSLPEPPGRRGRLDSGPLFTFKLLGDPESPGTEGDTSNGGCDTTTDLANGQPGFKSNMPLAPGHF
T1 sequence (P23944 whole entry): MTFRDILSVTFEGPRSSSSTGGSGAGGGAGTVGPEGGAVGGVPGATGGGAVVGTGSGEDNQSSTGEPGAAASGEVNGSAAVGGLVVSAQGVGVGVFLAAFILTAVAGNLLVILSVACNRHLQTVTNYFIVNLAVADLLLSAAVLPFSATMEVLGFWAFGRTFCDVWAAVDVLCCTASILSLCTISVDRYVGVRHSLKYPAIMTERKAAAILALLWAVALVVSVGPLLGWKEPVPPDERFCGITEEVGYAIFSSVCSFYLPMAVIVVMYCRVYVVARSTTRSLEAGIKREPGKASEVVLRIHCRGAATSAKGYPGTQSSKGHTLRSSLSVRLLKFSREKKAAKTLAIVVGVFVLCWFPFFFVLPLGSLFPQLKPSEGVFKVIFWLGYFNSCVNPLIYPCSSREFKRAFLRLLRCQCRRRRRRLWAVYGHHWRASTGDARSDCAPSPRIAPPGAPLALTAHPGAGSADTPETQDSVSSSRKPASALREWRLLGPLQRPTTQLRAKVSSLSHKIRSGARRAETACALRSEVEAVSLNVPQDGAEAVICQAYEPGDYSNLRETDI
T1 sequence (P43140 whole entry): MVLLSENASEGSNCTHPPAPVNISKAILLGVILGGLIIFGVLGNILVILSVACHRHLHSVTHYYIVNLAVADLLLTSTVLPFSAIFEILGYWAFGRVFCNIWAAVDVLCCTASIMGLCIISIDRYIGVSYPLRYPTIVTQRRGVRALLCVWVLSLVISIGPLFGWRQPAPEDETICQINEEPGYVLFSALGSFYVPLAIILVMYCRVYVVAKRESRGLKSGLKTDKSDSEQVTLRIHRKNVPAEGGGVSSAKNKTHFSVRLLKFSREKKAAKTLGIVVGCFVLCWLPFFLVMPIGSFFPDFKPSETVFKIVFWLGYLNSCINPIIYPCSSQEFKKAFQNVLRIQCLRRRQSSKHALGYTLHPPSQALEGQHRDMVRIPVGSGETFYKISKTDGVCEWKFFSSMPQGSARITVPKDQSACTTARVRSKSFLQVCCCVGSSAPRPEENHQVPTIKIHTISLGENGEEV

Mus musculus [2] = experiment: Antidepressant-like activity in ip dosed Albino Swiss CD-1 mouse assessed as decrease in immobility time administered […] prior to test measured for last 4 mins of 6 mins observation by forced swim test (reference value: 153.9 to 201.9 secs); format: functional
Rattus norvegicus = experiment: Antidepressant-like activity in ip dosed Wistar rat assessed as decrease in immobility time administered 45 mins prior to test measured for last 4 mins of 6 mins observation by forced swim test (reference value: 153.9 to 201.9 secs); format: functional
Mus musculus [3] = experiment: Anxiolytic-like activity in ip dosed Albino Swiss CD-1 mouse assessed as increase in number of punished crossings administered for 30 mins prior to test measured for 1 min by four-plate test; format: functional
Method in brief: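 Four-plate test in mice, i.p., 30 min before test; vehicle 0.9% NaCl; doses 1.25–10 mg/kg; number of punished crossings counted; mean ± SEM, n = 8–10 mice per group; ANOVA F statistics.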

Ki [1]: 23 nM
Compound: COc1ccccc1N1CCN(CCOCCOc2c(C)cccc2C)CC1.Cl
ED (Mus musculus [2]): 2.5 mg/kg | ED (Rattus norvegicus): 5 mg/kg | ED (Mus musculus [3]): 2.5 mg/kg
